Source: PubChem
This is a sample that favours compounds with a hit; in the whole collection about 1.7% have one here.
PP5 inh: blocks human protein phosphatase 5 activity; 320,000 compounds, 0.18% hits; purified PP5c, OMFP substrate fluorescence; AID 1987; inhibition, % at 6.7 µM;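 active = inhibition above the campaign's mean inhibition across all tested compounds plus 3 SD, cut at about 9.5% in these data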
T cell HTS: T cell immune modulators affecting CD8 T cell-vesicle binding | AID 2052 | 2C CD8+ T cell-vesicle binding, flow cytometry; active compounds read low | response (vesicle binding), % at 7 µM | 330,000 compounds, 0.068% hits;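 active = response, share of CD8 T cells binding vesicles, and their 90th percentile fluorescence all below set limits, cut at about 80% in these data, passing the limit was not always enough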;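 also: values below 100% mean blocked vesicle binding to the CD8+ T cells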
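Benchmarks: naked versus QL9-loaded vesicles / Assay system: purified 2C TCR transgenic mouse naive CD8+ T cells / Technique: high-throughput flow cytometry with anti-B7-1 and anti-CD8 staining / Timing: Cell–vesicle co-incubation 1.5 h at 37 °C, staining 20 min on ice / Read-out: percent CD8+ FL2 mean versus row control / Probe or stimulus: QL9-loaded Drosophila micro-vesicles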
m5-HT2A agonist: agonists of mouse serotonin 5-HT2A receptor (HTR2A). P35363. AID 624169. activation, % at 7.6 µM. CHO-K1 mHTR2A beta-arrestin complementation, luminescence; percent of 30 µM serotonin response. 360,000 compounds, 0.66% hits;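 active = activation above a run cutoff, the mean activation of all tested compounds plus 3 SD, cut at about 14% in these data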
PP1 inh: PP1-alpha (human) inhibition in PP5 counter-screen | AID 2235 | P62136 | 320,000 compounds, 0.9% hits | purified PP1alpha, OMFP fluorescence | inhibition, % at 6.7 µM;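 active = inhibition above the mean inhibition of all tested compounds plus 3 SD, computed separately for each screening campaign, cut at about 15% in these data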
JMJD2C inh: human JMJD2C demethylase inhibition | Q9H3R0 | GST-JMJD2C(1-420) H3K9me3 demethylation, DELFIA europium | inhibition, % at 2.35 µM | 330,000 compounds, 0.069% hits;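 active = more than half of a compound's replicate wells show inhibition beyond 50%, single wells judged on their own value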;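 also: signal counts dimethyl H3K9 product captured on neutravidin plate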
Target sequence (Q9H3R0 1-420 limits assumed): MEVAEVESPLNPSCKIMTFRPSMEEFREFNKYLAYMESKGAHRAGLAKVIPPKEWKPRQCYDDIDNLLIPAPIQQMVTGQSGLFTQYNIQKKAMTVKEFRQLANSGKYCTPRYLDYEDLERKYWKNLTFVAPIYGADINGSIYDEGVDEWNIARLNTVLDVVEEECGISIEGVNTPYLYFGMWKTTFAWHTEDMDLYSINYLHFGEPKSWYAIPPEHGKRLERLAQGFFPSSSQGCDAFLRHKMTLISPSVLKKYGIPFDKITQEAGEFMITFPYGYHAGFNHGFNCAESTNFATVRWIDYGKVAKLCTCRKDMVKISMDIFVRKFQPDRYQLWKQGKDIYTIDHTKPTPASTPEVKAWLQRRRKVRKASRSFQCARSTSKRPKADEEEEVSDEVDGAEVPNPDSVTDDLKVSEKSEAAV
PP1 inh confirm: confirmation of human PP1 phosphatase inhibitors; 1,900 compounds, 52% hits; shares compounds with PP1 inh; AID 2358; purified PP1alpha, OMFP substrate fluorescence; inhibition, % at 6.7 µM;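 active = mean PP1 inhibition above a set limit taken from the earlier primary screen, cut at about 15% in these data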
PP5 counter: PP5 phosphatase inhibition, counter-screen for PP1 inhibitors | purified PP5c, OMFP fluorescence | 1,900 compounds, 4% hits | inhibition, % at 6.7 µM | shares compounds with PP1 inh | AID 2360;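 active = mean PP5 inhibition over triplicate wells above about 9.5% taken from the earlier PP1 screen, limit read from the data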
A number is an active result; i = inactive; nt = no result given.

SMILES	PP5 inh	T cell HTS	m5-HT2A agonist	PP1 inh	JMJD2C inh	PP1 inh confirm	PP5 counter
CCOC(=O)C1(C)NC(c2ccc(N(C)C)cc2)C2C(=O)N(c3ccc(OC)cc3)C(=O)C21 (configuration not stated)	i	i	i	i	i	nt	nt
CCc1cccc(C)c1NC(=O)CSc1nc(-c2ccccc2F)nc2nc[nH]c12	i	i	i	24	i	16	i
Cc1cccc(-c2nnc(NC(=O)c3ccc(N4C(=O)CCC4=O)cc3)s2)c1	i	i	i	19	i	i	i
Cc1ccccc1Nc1c(-c2ccc(N3CCOCC3)cc2)nc2cnccn12	i	i	i	i	i	nt	nt
Cc1cc(C(F)(F)F)nn1CC(=O)NCc1ccco1	i	i	i	17.9	i	i	i
CCOC(=O)c1ccccc1NS(=O)(=O)c1cnn(CC)c1C	i	i	i	i	i	nt	nt
CN1/C(=C/C=C/c2n(C)c3cc([N+](=O)[O-])c([N+](=O)[O-])cc3[n+]2C)C(C)(C)c2ccccc21	nt	nt	i	nt	nt	nt	nt
CC1CCCN(S(=O)(=O)c2ccc(C(=O)Nc3nnc(C4CC4)o3)cc2)C1 (configuration not stated)	i	i	i	26.4	i	16.2	i
CCCCC(=O)NC(c1cccs1)c1cc(Cl)c2cccnc2c1O (configuration not stated)	i	i	i	20	i	24	i
Cc1nnc(N2C(=O)C(O)=C(C(=O)c3ccco3)C2c2cccc([N+](=O)[O-])c2)s1 (configuration not stated)	i	i	i	i	i	nt	nt
NC(=O)c1oc2ccccc2c1NC(=O)c1nc2ccccc2s1	i	i	i	25	i	16	i
CCOc1ccc(NCc2nnc(SCc3ccc(Cl)cc3)n2-c2ccccc2)cc1	i	i	i	18	i	i	i
CSc1nnc(N2C(=O)C(O)=C(C(=O)c3ccc(C)o3)C2c2ccc(C)cc2)s1 (configuration not stated)	i	i	i	30	i	25	i
Cc1nc(-c2nc(-c3c(C(=O)NNC(=O)Nc4ccccc4)noc3C)cs2)cs1	i	i	i	i	i	nt	nt
CCn1cc(C(=O)O)c(=O)c2cc(F)c(N3CCN(C(=O)Nc4ccccc4)CC3)cc21	i	i	i	18	i	i	i
CC(=O)NC(c1ccc(C)cc1)c1cc([N+](=O)[O-])c2cccnc2c1O (configuration not stated)	i	i	i	18.5	i	21.2	i
Cc1ccc(CNCc2cccnc2)cc1	i	i	i	i	i	nt	nt
O=C1CC(C(=O)Nc2ccc(Cl)cc2)S/C(=N\N=C\c2ccco2)N1 (configuration not stated)	i	i	i	i	i	nt	nt
Cc1ccc(C(=O)N2CCN(c3ccccc3)CC2)cc1C	i	i	i	32	i	i	i
Cc1cccc(NC(=O)CN2C(=O)N/C(=C/c3ccc(C)s3)C2=O)c1	i	i	i	21	i	i	i
COc1cc(C2c3c(c(C)c(C)oc3=O)Oc3c(C)c(C)oc(=O)c32)ccc1OS(=O)(=O)c1ccc(C)cc1	i	i	i	21	i	26	i
COc1cc(NS(=O)(=O)c2ccc(NC(=S)NC(=O)c3sc4ccccc4c3Cl)cc2)nc(OC)n1	i	i	i	i	i	nt	nt
O=C(CSc1nc2ccccc2c(=O)n1CCCN1CCOCC1)Nc1ccc(F)c(Cl)c1	nt	i	i	nt	i	nt	nt
Cc1cccc(NC(=O)CN2C(=O)N/C(=C/c3cc(C)n(C(C)C)c3C)C2=O)c1	i	i	i	i	i	nt	nt
Cc1c(NC(=O)c2ccc(Br)s2)c(=O)n(-c2ccccc2)n1C	i	i	i	i	i	nt	nt
SMILES	PP5 inh	T cell HTS	m5-HT2A agonist	PP1 inh	JMJD2C inh	PP1 inh confirm	PP5 counter
Cc1ccc2cc(NC(=O)c3ccccc3C)ccc2n1	i	i	i	i	i	nt	nt
Cc1ccc(C)c(-c2nnc(NC(=O)COc3ccccc3)o2)c1	i	i	i	21.8	i	20.9	i
COc1ccc(CNC(=O)C(NC(C)=O)C(=O)Nc2ccc(C(C)C)cc2)cc1 (configuration not stated)	i	i	i	i	i	nt	nt
Cc1ccc(C(=O)N2CCN(c3ncnc4c(C)csc34)CC2)cc1	i	i	i	i	i	nt	nt
Cc1cccc(C)c1Nc1c(-c2ccccn2)nc2ccccn12	i	i	i	28	i	i	i
CC(/C=N\NC(=O)c1ccc2c(c1)OCO2)c1ccccc1 (configuration not stated)	i	i	i	i	i	nt	nt
C#Cc1ccc([C@H]2C=C(C(=O)N3CCN(Cc4ccccc4)CC3)O[C@@H](OCc3ccc(CO)cc3)C2)cc1	i	i	i	19	i	20	i
Cc1cc(C)cc(NC(=O)c2ccc(N3C(=O)C4CCCCC4C3=O)cc2)c1 (configuration not stated)	i	i	i	i	i	nt	nt
Cc1cc(N/N=C/c2cccc(Cl)c2)nc(-n2nc(C)cc2C)n1	i	i	i	18	i	23	i
Oc1ccccc1Nc1nc(NCc2ccccc2)c2ccccc2n1	i	i	i	19	i	i	i
NC1=NC(=O)C(CC(=O)Nc2ccc3c(c2)OCO3)S1 (configuration not stated)	i	i	i	i	i	nt	nt
Cc1ccc(-n2c(=O)cc(NCc3cccnc3)[nH]c2=O)cc1	i	i	i	24.6	i	i	i
CCOC(=O)c1sc(-c2ccc(Cl)cc2)nc1O	i	i	i	25	i	18	i
CCOc1cc(/C=C2\SC(=Nc3ccc(CC)cc3)NC2=O)ccc1OCC(=O)O	i	i	i	22	i	i	i
CCOc1ccc(N=Cc2c(C)[nH]n(-c3nc4ccccc4[nH]3)c2=O)cc1	i	i	i	22.9	i	i	i
O=C(Nc1nc(-c2ccccn2)cs1)c1ccc2c(c1)OCCO2	i	i	i	39	i	43	i
COC(=O)c1ccc2c(C)c(C(C)(C)O)[nH]c2c1	i	i	i	i	i	nt	nt
CC1(C(=O)N2CCN(c3ccc([N+](=O)[O-])cc3)CC2)CC1(Cl)Cl (configuration not stated)	i	i	i	i	i	nt	nt
Clc1ccc2nc(-c3ccccn3)c(Nc3ccc4c(c3)OCO4)n2c1	i	i	i	46	i	40	i
O=C(O)CN1C(=O)/C(=C\c2ccccc2OCc2ccc(Cl)cc2Cl)SC1=S	i	i	i	24.3	i	20.7	i
COc1ccc(-c2csc(C3=C(O)CN(Cc4ccc(S(N)(=O)=O)cc4)C3=N)n2)cc1OC	i	i	i	i	i	nt	nt
O=C(NCCC1CCCCN1S(=O)(=O)c1ccc(Cl)cc1)C(=O)NCc1cccnc1 (configuration not stated)	i	i	i	52	i	i	i
CCOc1ccc(C(=O)OCC(=O)NC(C)C)cc1	i	i	i	i	i	nt	nt
O=[N+]([O-])c1cccc(NC(=S)N2CCCC2)c1	nt	i	i	nt	i	nt	nt
